The text below walks through data of ChEMBL document CHEMBL1649208, “High-throughput screening identifies three inhibitor classes of the telomere resolvase from the lyme disease spirochete” (Antimicrob Agents Chemother, 2009).

Experiment [1] concerns the target T1, Telomere resolvase ResT (Borrelia burgdorferi (strain ATCC 35210 / B31 / CIP 102532 / DSM4680)) (UniProt O50979).
T1 sequence (whole entry): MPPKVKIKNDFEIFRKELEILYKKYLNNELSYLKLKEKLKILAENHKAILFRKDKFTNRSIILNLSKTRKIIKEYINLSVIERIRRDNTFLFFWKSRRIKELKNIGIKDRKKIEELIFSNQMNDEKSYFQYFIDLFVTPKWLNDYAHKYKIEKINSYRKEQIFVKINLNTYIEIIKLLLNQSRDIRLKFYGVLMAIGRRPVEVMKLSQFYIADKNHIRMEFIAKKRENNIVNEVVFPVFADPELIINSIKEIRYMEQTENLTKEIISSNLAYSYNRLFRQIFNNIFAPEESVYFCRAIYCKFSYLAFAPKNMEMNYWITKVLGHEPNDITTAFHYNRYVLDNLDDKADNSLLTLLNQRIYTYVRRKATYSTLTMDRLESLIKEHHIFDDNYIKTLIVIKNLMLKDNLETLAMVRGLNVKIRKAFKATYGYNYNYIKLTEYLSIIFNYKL
Briefly: Inhibition of Borrelia burgdorferi telomere resolvase assessed as inhibition of telomere resolution at 10 uM. To be noted: Borreliella burgdorferi.

Experiment [2] has as its target T1, Telomere resolvase ResT (Borrelia burgdorferi (strain ATCC 35210 / B31 / CIP 102532 / DSM4680)). Briefly: Inhibition of Borrelia burgdorferi telomere resolvase assessed as DNA cleavage at 10 uM. To be noted: Borreliella burgdorferi.
Experiment [3] shares this target. Briefly: Inhibition of Borrelia burgdorferi telomere resolvase 164-449 sequence assessed as inhibition of DNA binding activity at 10 uM by electrophoretic mobility shift assay. To be noted: Borreliella burgdorferi. For orientation: Mobility shift assays separate free from complexed probe on a gel.
The target in another experiment is T2, Telomere resolvase ResT (Borrelia burgdorferi (strain ATCC 35210 / B31 / CIP 102532 / DSM4680), UniProt O50979).
T2 sequence (O50979 whole entry): T1 sequence (whole entry)
Briefly: Inhibition of Borrelia burgdorferi telomere resolvase by gel-based telomere resolution assay. Further details: species or system Borreliella burgdorferi.

The target in experiment [4] is T1, Telomere resolvase ResT (Borrelia burgdorferi (strain ATCC 35210 / B31 / CIP 102532 / DSM4680)). Description: Inhibition of Borrelia burgdorferi telomere resolvase assessed as reduction in DNA cleavage at 10 uM. As to conditions: Borreliella burgdorferi. An outline of the steps:
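Cleavage-step assay with 5′-bridging phosphorothiolate oligonucleotide substrate (OGCB116+OGCB117), 5.4 nM, 32P-labeled. Recombinant ResT at 165 nM, 10% DMSO final, 25 mM Tris-HCl pH 8.5, 100 mM NaCl, 1 mM EDTA, 25% glycerol. 30 min at 30°C, stopped with 0.1% SDS. Covalent protein–DNA complex resolved on 5% SDS-polyacrylamide gel, phosphorimager. Expressed relative to ResT+DMSO control.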

For orientation: inhibition means how much of the control response was suppressed. A word on the IC50: it is the concentration needed to halve the response being measured. A high value points to weaker potency in that assay.

SMILES strings stand for the structures. Bounds are passed on as bounds.

Turning to `O=C(O)CCCCCCCCCCCCC1C=CCC1` (centres undefined), in experiment [1], the inhibition is at least 70%. In addition, in experiment [2], the % cleavage relative to control turned out to be 75%. The % binding relative to control in experiment [3] was 5%. On Telomere resolvase ResT, this compound registered an IC50 of 2.62 µM.

Take `O=C(O)c1ccc2c3c(cccc13)C(=O)N(c1ccc(-c3nc4ccc(N5C(=O)c6cccc7c(C(=O)O)ccc(c67)C5=O)cc4[nH]3)cc1)C2=O`: the inhibition in experiment [1] was at least 70%. Moreover, the % cleavage relative to control in experiment [2] worked out at 65%. Further, the % binding relative to control in experiment [3] was found to be 16%. This compound also registered an IC50 at Telomere resolvase ResT of 3.16 µM.

With `COc1cc(O)c2c(c1)oc(=O)c1c3cc(O)c(O)cc3oc21` [WEDELOLACTONE], the inhibition was 6% in experiment [4] and at least 70% in experiment [1]. The IC50 against Telomere resolvase ResT amounted to 8.67 µM.

As for `C[C@H](CCC(=O)O)[C@H]1CC[C@H]2[C@@H]3CC[C@@H]4CCCC[C@]4(C)[C@H]3CC[C@@]12C`, the inhibition in experiment [1] was at least 70%. Also, the % cleavage relative to control in experiment [2] came out at 79%. The % binding relative to control in experiment [3] is 14%. In addition, the IC50 against Telomere resolvase ResT stood at 1.96 µM.

For `O=C(O)c1ccc(-c2nc(-c3ccc(-c4ccccc4)cc3)c(-c3ccc(-c4ccccc4)cc3)[nH]2)cc1`, the inhibition in experiment [1] is at least 70%. Moreover, in experiment [2], the % cleavage relative to control is 43%. Besides, the % binding relative to control in experiment [3] amounted to 33%. Half-maximal inhibition on Telomere resolvase ResT (IC50) was put at 9.52 µM.
